In the library only some 2% were active in any assay of this set; here they are far more common.
Runt-SMMHC FRET: Runt domain-CBFb-SMMHC interaction inhibition; Cerulean-Runt/Venus-CBFb-SMMHC FRET ratio 530/480, 1 h; hit rate 0.74% among 220,000; inhibition, % at 20 µM;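 active = mean inhibition across duplicate retests at 20 µM reaching about 50%, limit read from the data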;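 also: inhibitors lower the FRET ratio by blocking Runt binding to CBFb-SMMHC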
EBV gp42 inh: EBV gp42 inhibition; Q1HVG2; Fluorescence polarization binding assay, mP read-out; inhibition, % (tested at 21.74 µM); hit rate 0.42% among 220,000; AID 1085
Runt-CBFb FRET: blocks binding of human RUNX1 Runt domain to CBFb. hit rate 0.46% among 220,000. Q01196+Q13951. inhibition, % at 20 µM. Cerulean-Runt/Venus-CBFb FRET ratio 530/480, 1 h;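 active = inhibition over about 50% at 20 µM in the single-dose screen, limit read from the data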
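test system = Cerulean-Runt domain fusion protein, energy donor | probe or stimulus = Venus-CBFb binding partner, 100 nM | incubation = two 1 h room-temperature incubations shielded from light | detection = fluorescence energy transfer, 422 nm excitation, 530/480 nm emission | measure = loss of energy transfer signal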
RanGTP-Imp inh: disruptors of Ran-importin-beta complex formation – biochemical, FRET, CFP-Ran, YFP-importin-beta, homogeneous, primary screen | inhibition, % (test concentration not listed) | cell-free CFP-Ran/YFP-importin-beta FRET ratio | AID 2216 | hit rate 1.1% among 300,000;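 active = more than half of the replicate wells show a fall in the fluorescence ratio signal beyond about 16%, limit read from the data, passing the limit was not always enough; inconclusive = exactly half of the replicate wells pass the set limit; inactive = fewer than half of replicates pass the limit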
MEX-5 binding: C. elegans MEX-5 TCR-2 RNA binding activity; activity score (negative = inhibition of binding), % at 10 µM; Q9XUB2; hit rate 0.38% among 300,000; MEX-5/FITC-TCR2 RNA binding, fluorescence polarization; active compounds read low; AID 1832;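 active = inhibition past about -25% in most replicates, and total fluorescence under double the plate's negative control median, limit read from the data; inconclusive = replicates evenly split on the limit, or fluorescence at least double controls; inactive = too little inhibition in most replicates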
Target sequence (Q9XUB2 whole entry, looked up): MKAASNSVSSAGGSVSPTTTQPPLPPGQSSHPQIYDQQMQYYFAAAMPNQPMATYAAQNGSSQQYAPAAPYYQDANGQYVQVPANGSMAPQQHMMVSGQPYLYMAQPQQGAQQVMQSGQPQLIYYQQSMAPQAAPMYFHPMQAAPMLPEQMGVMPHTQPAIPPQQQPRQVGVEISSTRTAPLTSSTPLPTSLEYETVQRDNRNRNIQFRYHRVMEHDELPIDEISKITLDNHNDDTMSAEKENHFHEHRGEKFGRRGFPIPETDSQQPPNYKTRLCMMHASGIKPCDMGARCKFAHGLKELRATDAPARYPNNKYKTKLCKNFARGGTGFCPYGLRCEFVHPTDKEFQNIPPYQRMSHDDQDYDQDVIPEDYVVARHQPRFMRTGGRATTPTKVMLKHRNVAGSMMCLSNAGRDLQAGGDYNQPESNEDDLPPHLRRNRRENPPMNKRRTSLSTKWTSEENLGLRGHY
PKD1 inh: blocks activity of human protein kinase D1 | hit rate 0.056% among 200,000 | PKD1 kinase fluorescence polarization assay | Q15139 | inhibition, % (test concentration not listed)
Runt-CBFb TRFRET: disrupts human RUNX1 Runt domain binding to CBFb; shares compounds with Runt-CBFb FRET; TR-FRET RUNX1 Runt domain-CBFb binding; inhibition, % at 20 µM; hit rate 20% among 480; in the data active = inhibition above about 40%
Of the large screens only hits and unclear results are named; the others gave an inactive call (follow-up assays come after a bar, where shown). Rule as the data show it, unless noted: active = inhibition above about 50%; inactive = the rest.

Cc1ccc(C)c(S(=O)(=O)C(C#N)c2nc3ccccc3nc2N2CCOCC2)c1 (stereo not drawn)	none
O=C(O)c1cc(Cl)ccc1-c1ccc(/C=C/c2cc(C(F)(F)F)[nH]c(=O)n2)o1	Runt-SMMHC FRET 92, Runt-CBFb FRET 52, MEX-5 binding inconclusive | Runt-CBFb TRFRET inactive
COc1cc(/C=C(\C#N)c2nc3ccccc3[nH]2)cc(Br)c1OCc1ccc(F)cc1	Runt-SMMHC FRET 106, Runt-CBFb FRET 54 | Runt-CBFb TRFRET inactive
COC(=O)c1ccccc1N/C=C1\CCc2c(c(C)nn2-c2ccccn2)C1=O	Runt-SMMHC FRET 63, Runt-CBFb FRET 54, RanGTP-Imp inh 36 | Runt-CBFb TRFRET 51
C=CCNC(=S)NNC(=O)c1ccc(=O)n(Cc2ccc(Cl)cc2Cl)c1	none
N#C/C(=N\Nc1ccc(Cl)cc1)C(=O)c1ccccc1	none
COc1ccc(C2c3ccc(O)cc3Oc3ncn(CCN4CCOCC4)c(=N)c32)cc1 (stereo not drawn)	none (no result: PKD1 inh)
CCc1nnc(SCC(=O)N2CCCC(N3CCN(c4ccccc4C)CC3)C2)o1 (stereo not drawn)	none (no result: Runt-SMMHC FRET, EBV gp42 inh, Runt-CBFb FRET, PKD1 inh)
c1ccc2c(c1)nc(N1CCOCC1)c1nnnn12	RanGTP-Imp inh inconclusive
CCn1nc(NC(=O)C(C)C)c2cc3ccc(C)cc3nc21	none (no result: Runt-SMMHC FRET, EBV gp42 inh, Runt-CBFb FRET, PKD1 inh)
FC(F)(F)c1cc(-c2ccco2)nc(NCc2ccccc2)n1	none
O=C1C(O)CC2c3ccccc3CC3(CCCC3)N12 (stereo not drawn)	Runt-CBFb FRET 58 | Runt-CBFb TRFRET inactive
COc1cccc(C(=O)NCC2CCCN(C(=O)c3ccc(C=O)cc3)C2)c1OC (stereo not drawn)	none (no result: Runt-SMMHC FRET, EBV gp42 inh, Runt-CBFb FRET, PKD1 inh)
Cc1cc(C)nc(SCC(=O)c2cc3ccccc3oc2=O)n1	Runt-CBFb FRET 54 | Runt-CBFb TRFRET inactive
Cc1cc(N2C(=O)C=CC2=O)c([N+](=O)[O-])cc1C	Runt-CBFb FRET 53 (no result: RanGTP-Imp inh) | Runt-CBFb TRFRET inactive
Cc1ccc(-c2noc(CN3C(C)CCCC3C)n2)cc1 (stereo not drawn)	Runt-CBFb FRET 84 | Runt-CBFb TRFRET inactive
Nc1nc(Cl)cc(NCCc2ccccc2)n1	none
Cc1nn(C)c(C)c1S(=O)(=O)N(CC(=O)NCCCN1CCC(C)CC1)c1ccc(C(C)C)cc1	none (no result: Runt-SMMHC FRET, EBV gp42 inh, Runt-CBFb FRET, PKD1 inh)
COC(=O)C1=C(CSc2nc3c(cc2C#N)CN(C)CC3)OC(N)=C(C#N)C1c1ccccc1F (stereo not drawn)	Runt-CBFb FRET 58, RanGTP-Imp inh 24 (no result: Runt-SMMHC FRET) | Runt-CBFb TRFRET 55
Cc1ccc(N2C(=O)C3C4C=CC(CC4)C3C2=O)cc1[N+](=O)[O-] (stereo not drawn)	none (no result: Runt-SMMHC FRET, EBV gp42 inh, Runt-CBFb FRET, PKD1 inh)
Cc1ccc(C(=O)/C=C\C(=O)c2ccc(C)cc2)cc1	Runt-SMMHC FRET 51, Runt-CBFb FRET 62 | Runt-CBFb TRFRET inactive
Cc1cc(O)c(Oc2cc(C)cc(O)c2O)c(O)c1	Runt-SMMHC FRET 62, Runt-CBFb FRET 70, MEX-5 binding -49 | Runt-CBFb TRFRET 54
COc1cc(/C=C(\C#N)c2nc3ccccc3[nH]2)cc(Br)c1OCc1ccccc1	none
Nc1cccnc1Sc1ccc([N+](=O)[O-])cn1	Runt-CBFb FRET 54 | Runt-CBFb TRFRET inactive
O=C1CC(c2ccc(O)c(O)c2)Oc2cc(O)cc(O)c21 (stereo not drawn)	none (no result: PKD1 inh)
O=C(CSc1nnc(Nc2ccccc2F)s1)Nc1cccc(S(=O)(=O)N2CCCCC2)c1	none
CCOC(=O)C1(Cc2ccc(OC)cc2)CCN(C(=O)c2cncs2)CC1	Runt-CBFb FRET 54 | Runt-CBFb TRFRET inactive
CCCOc1ccccc1-c1nc2c([nH]1)c(=O)[nH]c(=O)n2C	Runt-SMMHC FRET 133, Runt-CBFb FRET 75, RanGTP-Imp inh 75 | Runt-CBFb TRFRET inactive
NS(=O)(=O)c1cc(C(=O)OCC(=O)Nc2ccc(N3CCCCC3)cc2)ccc1Cl	Runt-CBFb FRET 81 (no result: PKD1 inh) | Runt-CBFb TRFRET inactive
CCN(CC)c1ccc2cc(C(=O)Nc3cccnc3N3CCOCC3)c(=O)oc2c1	Runt-SMMHC FRET 79, Runt-CBFb FRET 59 (no result: EBV gp42 inh, RanGTP-Imp inh, MEX-5 binding, PKD1 inh) | Runt-CBFb TRFRET inactive
CN1CCc2c(sc3c2C(=O)NC(c2cccs2)N3)C1 (stereo not drawn)	Runt-SMMHC FRET 78, Runt-CBFb FRET 62, RanGTP-Imp inh 118 | Runt-CBFb TRFRET inactive
COC(=O)C1=C(C)OC(N)=C(C#N)C1c1ccccc1F (stereo not drawn)	none

From PubChem BioAssay
